Published values collected from several papers.
Each line is one published result; the experiments were not run side by side. In brackets after ≈: the same amount, converted by molar mass.

SMILES	organism	effect on	technique	strain	quantity	result
CC(C)Oc1c(NC(=O)c2ccc(NC(=O)[C@H](CC(N)=O)NC(=O)c3ccc(NC(=O)c4ccc(C#N)cn4)cc3)cc2)ccc(C(=O)Nc2ccc(C(=O)O)cc2)c1O	Enterobacter cloacae	microbial growth		DSM30054	MIC	> 64 µg/mL
Cc1c(CN(C)C(=O)/C=C/c2cnc3c(c2)CC(CCN)C(=O)N3)oc2ccccc12.Cl (centres unmarked)	Enterobacter cloacae	microbial growth	broth dilution		MIC	8 µg/mL
CN(C)[C@@H]1C(O)=C(C(N)=O)C(=O)[C@@]2(O)C(O)=C3C(=O)c4c(O)c(N)nc(F)c4C[C@H]3C[C@@H]12.Cl.Cl	Enterobacter cloacae	microbial growth	broth dilution	ATCC13047	MIC	0.5 µg/mL
CN[C@H](CC(C)C)C(=O)N[C@H]1C(=O)N[C@@H](CC(N)=O)C(=O)N[C@H]2C(=O)N[C@H]3C(=O)N[C@H](C(=O)N[C@H](C(=O)O)c4cc(O)cc(O)c4-c4cc3ccc4O)[C@H](O)c3ccc(c(Cl)c3)Oc3cc2cc(c3O[C@@H]2O[C@H](CO)[C@@H](O)[C@H](O)[C@H]2O[C@H]2C[C@](C)(N)[C@H](O)[C@H](C)O2)Oc2ccc(cc2Cl)[C@H]1O	Enterococcus gallinarum	microbial growth	broth dilution	GALLINARUM	MIC	4 µg/mL (≈ 2.76 µM)
CO[C@@H](C(N)=O)[C@H](NC(=O)c1ccc(NC(=O)c2ccc(C#N)cc2)cc1)C(=O)Nc1ccc(C(=O)Nc2ccc(C(=O)Nc3ccc(C(=O)O)cc3)c(O)c2OC(C)C)cc1	Serratia marcescens	microbial growth		DSM30121	MIC	> 64 µg/mL
C/C=C(\C)c1cc(OC(=O)c2c(C)c(Cl)c(O)c(Cl)c2O)c(C)c(O)c1C(=O)O	Enterococcus gallinarum	microbial growth	broth dilution	GALLINARUM	MIC	64 µg/mL (≈ 145 µM)
CCCNc1nc(N(C)C)c2c(c1O)C(=O)C1=C(O)[C@]3(O)C(=O)C(C(N)=O)=C(O)[C@@H](N(C)C)[C@@H]3C[C@@H]1C2.Cl.Cl	Enterobacter cloacae	microbial growth	broth dilution	ATCC13047	MIC	> 32 µg/mL
C/C(=C\c1ccc(C#N)cc1)C(=O)Nc1ccc(C(=O)N[C@@H](CC(N)=O)C(=O)Nc2ccc(C(=O)Nc3ccc(C(=O)Nc4ccc(C(=O)O)cc4)c(O)c3OC(C)C)cc2)cc1	Serratia marcescens	microbial growth		DSM30121	MIC	> 64 µg/mL
CC(C)OCCNc1nc(Cl)c2c(c1O)C(=O)C1=C(O)[C@]3(O)C(=O)C(C(N)=O)=C(O)[C@@H](N(C)C)[C@@H]3C[C@@H]1C2.Cl.Cl.Cl	Enterobacter cloacae	microbial growth	broth dilution	ATCC13047	MIC	32 µg/mL
C/C=C(\C)c1cc(O)c(C)c(OC(=O)c2c(C)c(Cl)c(O)c(Cl)c2O)c1	Enterococcus gallinarum	microbial growth	broth dilution	GALLINARUM	MIC	8 µg/mL (≈ 20.1 µM)
CCCC[C@H]1CN(CCCC[C@H]2CNC(=N)N2CCc2cccc(C(F)(F)F)c2)C(=N)N1CCCCC1CCCCC1	Enterobacter cloacae	microbial killing			MBC	4.2 µM (≈ 2.48 µg/mL)
